From ChEMBL document CHEMBL4706596, “Synthesis, biological evaluation, in silico modeling and crystallization of novel small monocationic molecules with potent antiproliferative activity by dual mechanism” (Eur J Med Chem, 2020)

What was measured:
Choline kinase alpha [1] = biological target: T1, Choline kinase alpha (Homo sapiens, UniProt P35790); test: (§1) Inhibition of human CKalpha1 assessed as reduction in 14C incorporation from [methyl-14C]choline to phosphatidylcholine at 10 uM using [methyl-14C]choline as substrate preincubated for 5 mins in presence of ATP and MgCl2 followed by substrate addition and measured after 10 mins by liquid scintillation counting method relative to control; conditions: time 15.0 min
Procedure, shortened: (§2)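 Purified human CKα1 (20 ng) in 100 mM Tris pH 8.5 with 10 mM MgCl₂ and 10 mM ATP, DMSO ≤0.1%, was preincubated 5 min at 37 °C. Reaction was started with 1 mM [methyl-¹⁴C]choline (4500 dpm/nmol), run 10 min at 37 °C and stopped in boiling water. Product was separated by silica TLC, scraped and scintillation-counted against DMSO controls. At least three experiments were run; IC50 was obtained from sigmoidal dose-response fits.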
Target sequence in this assay (P35790 whole entry, looked up): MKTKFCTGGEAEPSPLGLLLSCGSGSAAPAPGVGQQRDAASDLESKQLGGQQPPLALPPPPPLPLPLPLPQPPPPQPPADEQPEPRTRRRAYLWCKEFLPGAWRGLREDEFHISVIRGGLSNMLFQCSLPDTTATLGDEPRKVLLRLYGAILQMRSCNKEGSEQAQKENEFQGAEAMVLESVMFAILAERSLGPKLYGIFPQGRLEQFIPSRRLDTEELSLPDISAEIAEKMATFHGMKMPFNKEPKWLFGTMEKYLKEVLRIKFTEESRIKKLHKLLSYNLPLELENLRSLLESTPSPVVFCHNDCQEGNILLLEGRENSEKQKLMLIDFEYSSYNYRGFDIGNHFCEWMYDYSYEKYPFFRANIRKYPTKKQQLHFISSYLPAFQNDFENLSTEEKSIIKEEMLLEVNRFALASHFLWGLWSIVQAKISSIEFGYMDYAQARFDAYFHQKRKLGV

Choline kinase alpha [2] = biological target: T1, Choline kinase alpha; test: as §1, with “at 30” for “at 10”; conditions: time 15.0 min; procedure, shortened: as §2
Target sequence in this assay (P35790 whole entry, looked up): as above

HT-29 [3] = test: Antiproliferative activity against human HT-29 cells assessed as inhibition of cell proliferation incubated for 72 hrs by MTT assay; format: functional
Procedure, shortened: (§3)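 Cells seeded at 8 × 10³/well and held 18 h at 37 °C, 5% CO₂. Medium then replaced with compound at several concentrations for 72 h at 37 °C, followed by MTT viability read-out. GI50 is taken against cells given the maximum DMSO (0.25%), which is set as 100% viability. Dose-response curves come from at least three independent experiments run in triplicate and are reported as mean ± SE.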

[4] = biological target: Choline/ethanolamine kinase (Homo sapiens, UniProt Q9Y259); test: Binding affinity to human CKbeta assessed as dissociation constant by spectroflurometry
Procedure, shortened: (§4)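 Purified human CK (cloned as reported earlier) at 1 µM was titrated with compound in 25 mM Tris, 150 mM NaCl, pH 7.5 at 25 °C. Compound ranges were 0.1–10 µM for CKα1 and 0.5–200 µM for CKβ. Tryptophan quenching was read with excitation at 280 nm, emission 300–400 nm and 5 nm slits. DMSO-matched controls were run, and Kd was fitted to a single-site model. Results are given as mean ± SD.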

Choline kinase alpha [5] = biological target: T1, Choline kinase alpha; test: as §1, with “at 50” for “at 10”; conditions: time 15.0 min; procedure, shortened: as §2
Target sequence in this assay (P35790 whole entry, looked up): as above

HeLa [6] = test: Antiproliferative activity against human HeLa cells assessed as inhibition of cell proliferation incubated for 72 hrs by MTT assay; format: functional; procedure, shortened: as §3
CCRF-CEM [7] = test: Antiproliferative activity against human CCRF-CEM cells assessed as inhibition of cell proliferation incubated for 72 hrs by MTT assay; format: functional; procedure, shortened: as §3
RS4-11 [8] = test: Antiproliferative activity against human RS4-11 cells assessed as inhibition of cell proliferation incubated for 72 hrs by MTT assay; format: functional; procedure, shortened: as §3
Homo sapiens = organism: Homo sapiens; test: Selectivity index, ratio of Kd for human CKbeta to Kd for human CKalpha1
Choline kinase alpha [9] = biological target: T1, Choline kinase alpha; test: Binding affinity to human CKalpha1 assessed as dissociation constant by spectroflurometry; procedure, shortened: as §4
Target sequence in this assay (P35790 whole entry): as the sequence (P35790 whole entry, looked up) above

[10] = Inhibition of [methyl-14C]choline uptake in human HepG2 cells at 10 uM incubated for 10 mins followed by removal of medium containing compound and subsequent addition of [methyl-14C]choline measured after 5 mins relative to control; format: functional; conditions: HepG2, 10 min
Procedure, shortened: (§5)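 Cells at 200,000/well were incubated for 10 min at 37 °C in medium with or without CKα1 inhibitor. The medium was then removed and cells were exposed to [methyl-¹⁴C]choline (31 Ci/mol) for 5 min at 37 °C. Uptake was stopped by aspiration and two ice-cold PBS washes containing choline. Inhibition is expressed as % of untreated control.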

[11] = Inhibition of [methyl-14C]choline uptake in human HT-29 cells at 30 uM incubated for 10 mins followed by removal of medium containing compound and subsequent addition of [methyl-14C]choline measured after 5 mins relative to control; format: functional; conditions: HT-29, 10 min; procedure, shortened: as §5
[12] = Inhibition of [methyl-14C]choline uptake in human HT-29 cells at 10 uM incubated for 10 mins followed by removal of medium containing compound and subsequent addition of [methyl-14C]choline measured after 5 mins relative to control; format: functional; conditions: HT-29, 10 min; procedure, shortened: as §5
[13] = Inhibition of [methyl-14C]choline uptake in human HepG2 cells at 30 uM incubated for 10 mins followed by removal of medium containing compound and subsequent addition of [methyl-14C]choline measured after 5 mins relative to control; format: functional; conditions: HepG2, 10 min; procedure, shortened: as §5
Choline kinase alpha [14] = biological target: T1, Choline kinase alpha; test: as §1, with “[…]” for “phosphatidylcholine at 10 uM”; procedure, shortened: as §2
Target sequence in this assay (P35790 whole entry): as the sequence (P35790 whole entry, looked up) above

RS4-11 [15] = test: Antiproliferative activity against human RS4-11 cells assessed as inhibition of cell proliferation; format: functional; procedure, shortened: as §3
HT-29 [16] = test: Antiproliferative activity against human HT-29 cells assessed as inhibition of cell proliferation; format: functional; procedure, shortened: as §3
HeLa [17] = test: Antiproliferative activity against human HeLa cells assessed as inhibition of cell proliferation; format: functional; procedure, shortened: as §3
CCRF-CEM [18] = test: Antiproliferative activity against human CCRF-CEM cells assessed as inhibition of cell proliferation; format: functional; procedure, shortened: as §3

Choline/ethanolamine kinase, sequence (Q9Y259 whole entry): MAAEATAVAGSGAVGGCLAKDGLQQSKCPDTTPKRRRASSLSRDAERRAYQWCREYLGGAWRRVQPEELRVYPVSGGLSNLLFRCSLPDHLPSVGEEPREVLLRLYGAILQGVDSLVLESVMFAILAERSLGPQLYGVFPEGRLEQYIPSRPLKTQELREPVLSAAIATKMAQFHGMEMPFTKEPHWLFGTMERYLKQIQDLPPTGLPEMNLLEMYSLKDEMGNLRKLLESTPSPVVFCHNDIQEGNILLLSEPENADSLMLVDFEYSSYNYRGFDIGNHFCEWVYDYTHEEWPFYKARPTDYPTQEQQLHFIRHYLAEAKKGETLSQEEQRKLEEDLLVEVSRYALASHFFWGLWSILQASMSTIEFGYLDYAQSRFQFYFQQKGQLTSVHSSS

Structure (SMILES)	inhibition (Choline kinase alpha [1]) [%]	inhibition (Choline kinase alpha [2]) [%]	GI50 (HT-29 [3]) [µM]	GI50 (HeLa [6]) [µM]	GI50 (CCRF-CEM [7]) [µM]	GI50 (RS4-11 [8]) [µM]	Kd (Choline kinase alpha [9]) [µM]	also measured
c1ccc(-c2ccc(C[N+]34CCC(CC3)CC4)cc2)cc1	26.6	30.2	24.7	29.9	11.8	2.6	–	–
CN(c1ccc(Cl)cc1)c1cc[n+](Cc2ccc(C(F)(F)F)cc2)c2cc(Cl)ccc12	10.4	14.5	1.3	2.6	2	1.3	–	–
CN(c1ccccc1)c1cc[n+](Cc2ccc(-c3ccccc3)cc2)c2cc(Cl)ccc12	38.6	76	0.85	1.7	1.7	1.4	0.185	Kd [4]: 20 µM; inhibition at 10 µM [10]: 87.2%; inhibition at 30 µM [11]: 93.3%; IC50 (Choline kinase alpha [14]): 12.6 µM; Ratio (Homo sapiens): 108; inhibition at 10 µM [12]: 85.5%; inhibition at 30 µM [13]: 94.8%
FC(F)(F)c1ccc(C[n+]2ccc(N3CCCCCC3)c3ccc(Cl)cc32)cc1	34.7	52.7	5.4	4.7	4.6	3.2	–	–
OC1C[N+]2(Cc3ccc(-c4ccccc4)cc3)CCC1CC2 (stereo unspecified)	45.6	53	34	27.5	16.9	1.7	–	–
OC1C[N+]2(Cc3ccc(C(F)(F)F)cc3)CCC1CC2 (stereo unspecified)	–	–	> 100	82.3	> 100	> 100	–	inhibition at 10 µM [10]: 14.3%; inhibition at 30 µM [11]: 21.6%; inhibition at 10 µM [12]: 17.6%; inhibition at 30 µM [13]: 15.1%
Clc1ccc2c(N3CCCCCC3)ccnc2c1	–	–	–	–	–	–	45	–
Clc1ccc2c(N3CCCC3)cc[n+](Cc3ccc(-c4ccccc4)cc3)c2c1	36.9	46.3	0.04	0.28	0.04	0.05	–	–
CN(C)c1cc[n+](Cc2ccc(CCCCc3ccc(C[n+]4ccc(N(C)C)cc4)cc3)cc2)cc1	–	–	–	–	–	–	–	GI50 (RS4-11 [15]): 1 µM; GI50 (HT-29 [16]): 1.9 µM; GI50 (HeLa [17]): 1.9 µM; GI50 (CCRF-CEM [18]): 0.21 µM
FC(F)(F)c1ccc(C[N+]23CCC(CC2)CC3)cc1	8.07	24.7	> 100	90.8	> 100	> 100	–	inhibition at 10 µM [10]: 5.1%; inhibition at 30 µM [11]: 2.4%; inhibition at 10 µM [12]: 9.1%; inhibition at 30 µM [13]: 17.7%
c1cc(N2CCCC2)ccn1	–	–	–	–	–	–	49	–
FC(F)(F)c1ccc(C[n+]2ccc(N3CCCC3)c3ccc(Cl)cc32)cc1	–	24.9	12.9	15	3	1	–	–
CN(c1ccccc1)c1cc[n+](Cc2ccc(-c3ccc(C[n+]4ccc(N(C)c5ccccc5)c5ccc(Cl)cc54)cc3)cc2)c2cc(Cl)ccc12	–	–	–	–	–	–	–	GI50 (RS4-11 [15]): 0.17 µM; GI50 (HT-29 [16]): 0.4 µM; GI50 (HeLa [17]): 0.83 µM; GI50 (CCRF-CEM [18]): 0.61 µM
c1ccc(-c2ccc(C[n+]3ccc(N4CCCCCC4)c4ccccc43)cc2)cc1	–	–	17.5	14.8	8.6	12.8	–	–

Further lines, with some results ahead:

inhibition (Choline kinase alpha [1]) [%]	inhibition (Choline kinase alpha [2]) [%]	GI50 (HT-29 [3]) [µM]	GI50 (HeLa [6]) [µM]	GI50 (CCRF-CEM [7]) [µM]	GI50 (RS4-11 [8]) [µM]	Kd (Choline kinase alpha [9]) [µM]	Structure (SMILES)	also measured
35.8	27.5	4.6	16.2	0.56	0.03	0.4	Clc1ccc2c(N3CCCCCC3)cc[n+](Cc3ccccc3)c2c1	Kd [4]: 33 µM; inhibition (Choline kinase alpha [5]): 38.7%; Ratio (Homo sapiens): 83
23.1	28.4	4.5	16.3	2.2	3	0.89	CN(c1ccccc1)c1cc[n+](Cc2ccccc2)c2cc(Cl)ccc12	Kd [4]: 36 µM; inhibition (Choline kinase alpha [5]): 18.6%; Ratio (Homo sapiens): 41
25.4	33.5	11.2	23.2	18	7.9	–	CN(C)c1cc[n+](Cc2ccc(C(F)(F)F)cc2)cc1	inhibition at 10 µM [10]: 11.7%; inhibition at 30 µM [11]: 22.7%; inhibition at 10 µM [12]: 14.3%; inhibition at 30 µM [13]: 16.9%
18.9	26.4	0.29	0.74	0.43	0.83	1.7	CN(C)c1cc[n+](Cc2ccc(-c3ccccc3)cc2)cc1	–
–	–	8.1	42.1	12	7.6	–	FC(F)(F)c1ccc(C[n+]2ccc(N3CCCC3)cc2)cc1	–
11.1	19.6	38	66	5.3	8.3	24	c1ccc(C[n+]2ccc(N3CCCC3)cc2)cc1	inhibition (Choline kinase alpha [5]): 27.8%
–	28	0.16	0.95	0.18	0.22	0.67	c1ccc(-c2ccc(C[n+]3ccc(N4CCCC4)cc3)cc2)cc1	inhibition at 10 µM [10]: 70.3%; inhibition at 30 µM [11]: 79.5%; inhibition at 10 µM [12]: 56.7%; inhibition at 30 µM [13]: 84.3%
–	–	3	2.1	2.1	2.7	–	CN(c1ccccc1)c1cc[n+](Cc2ccc(C(F)(F)F)cc2)c2cc(Cl)ccc12	–
31.5	35	4.1	19.6	3.4	1.23	–	Clc1ccc2c(N3CCCC3)cc[n+](Cc3ccccc3)c2c1	–
–	37.2	> 100	44.2	54.3	30.3	14	CN(C)c1cc[n+](Cc2ccccc2)cc1	–
–	–	–	–	–	–	35	CN(C)c1ccncc1	–
–	–	–	–	–	–	82	CN(c1ccccc1)c1ccnc2cc(Cl)ccc12	–
–	–	0.23	0.91	0.3	0.14	–	CN(c1ccc(Cl)cc1)c1cc[n+](Cc2ccc(-c3ccccc3)cc2)cc1	inhibition at 10 µM [10]: 83.3%; inhibition at 30 µM [11]: 95%; inhibition at 10 µM [12]: 78.4%; inhibition at 30 µM [13]: 94.8%
